{"data": "Experimental data pooled from the literature", "cell line": "MDA-MB-231", "observed": "cell growth or viability", "note": "Protocols differ between the studies behind these lines."}
{"Compound": "CCc1c(C)c2ccc(OCC=Cc3ccccc3)c(C)c2oc1=O", "method": "MTT", "concentration": "125 µg/mL", "quantity": "viability", "value": "87.1%"}
{"Compound": "C=CC(=O)NC1CCN(c2ncc3ncnc(Nc4ccc(Oc5ccc6c(c5)ncn6C)c(C)c4)c3n2)CC1", "quantity": "EC50", "value": "328 nM"}
{"Compound": "O=C(C=Cc1cccc(F)c1)Nc1cc(-c2ccnc(N3CCC(O)CC3)c2)ccn1", "method": "MTT", "concentration": "5 µM", "quantity": "inhibition", "value": "78.3%"}
{"Compound": "C=C(COCc1ccc(F)cc1)[C@@H]1CC[C@@H](C)C[C@H]1OCc1ccc(F)cc1", "method": "MTT", "concentration": "30 µM", "time": "72 h", "quantity": "inhibition", "value": "25%"}
{"Compound": "Cc1cc(NC(=O)C=Cc2ccccc2)cc(-c2ccnc(N3CCOCC3)c2)c1", "method": "MTT", "concentration": "5 µM", "quantity": "inhibition", "value": "17.7%"}
{"Compound": "O=C(O)c1ccccc1Nc1cccc(C(F)(F)F)c1", "method": "SRB", "time": "48 h", "quantity": "GI50", "value": "> 30 µM"}
{"Compound": "CCc1c(C)c2ccc(OCC(=O)NN=Cc3ccc([N+](=O)[O-])cc3)cc2oc1=O", "method": "MTT", "concentration": "31.25 µg/mL", "quantity": "viability", "value": "36.3%"}
{"Compound": "C[C@@H]1CC[C@@H]([C@@](O)(CNCc2cccc3ccccc23)COCc2ccccc2)[C@H](OCc2ccccc2)C1", "method": "MTT", "concentration": "10 µM", "time": "72 h", "quantity": "inhibition", "value": "83%"}
{"Compound": "C=CC(=O)c1cccnc1Nc1cc(C(F)(F)F)ccc1OCc1ccccc1", "method": "SRB", "time": "48 h", "quantity": "GI50", "value": "18.3 µM"}
{"Compound": "C=C(COCc1ccccc1)[C@@H]1CC[C@@H](C)C[C@H]1OCc1ccccc1", "method": "MTT", "concentration": "30 µM", "time": "72 h", "quantity": "inhibition", "value": "28.1%"}
{"Compound": "C=CCOc1ccc2c(C)c(CC)c(=O)oc2c1C", "method": "MTT", "concentration": "31.25 µg/mL", "quantity": "viability", "value": "99.7%"}
{"Compound": "O=[N+]([O-])c1ccc2c(c1)S(=O)(=O)C=C2", "method": "ATP luminescence", "time": "72 h", "quantity": "IC50", "value": "1300 nM"}
{"Compound": "COc1ccc(COC[C@@](O)(CNCc2ccc(F)cc2)[C@@H]2CC[C@@H](C)C[C@H]2OCc2ccc(OC)cc2)cc1", "method": "MTT", "concentration": "30 µM", "time": "72 h", "quantity": "inhibition", "value": "99.2%"}
{"Compound": "O=C(/C=C/c1ccc(F)cc1)Nc1cc(-c2ccnc(N3CCC(O)CC3)c2)ccn1", "method": "MTT", "concentration": "5 µM", "quantity": "inhibition", "value": "63%"}
{"Compound": "COc1cc2c3c(n(CCCn4ccnc4)c(=O)c2cc1OC)-c1nc2c(cc1C3=O)OCO2", "method": "MTS", "time": "72 h", "quantity": "IC50", "value": "1510 nM"}
{"Compound": "Cc1cccc(/C=C/C(=O)Nc2cc(-c3ccnc(N4CCOCC4)c3)ccn2)c1", "method": "MTT", "concentration": "5 µM", "quantity": "inhibition", "value": "79.3%"}
{"Compound": "CCNC(=S)NNC(=O)COc1ccc2c(C)c(CC)c(=O)oc2c1C", "method": "MTT", "concentration": "1000 µg/mL", "quantity": "viability", "value": "4.73%"}
{"Compound": "Cc1cccc(/C=C/C(=O)Nc2cccc(-c3ccnc(N4CCC(O)CC4)c3)c2)c1", "method": "MTT", "concentration": "5 µM", "quantity": "inhibition", "value": "63.5%"}
{"Compound": "COc1cc2c3c(n(CCCN4CCOCC4)c(=O)c2cc1OC)-c1nc2c(cc1C3=O)OCO2", "method": "MTS", "time": "72 h", "quantity": "IC50", "value": "> 2000 nM"}
{"Compound": "C[C@@H]1CC[C@@H]([C@](C)(O)CNCc2cccc(F)c2)[C@H](OCc2ccccc2)C1", "method": "MTT", "concentration": "10 µM", "time": "72 h", "quantity": "inhibition", "value": "41.5%"}
{"Compound": "O=C(O)c1cccnc1Nc1cccc(C(F)(F)F)c1", "method": "SRB", "time": "48 h", "quantity": "GI50", "value": "> 30 µM"}
{"Compound": "CCc1c(C)c2ccc(OCC(=O)NNC(=S)Nc3ccccc3)c(C)c2oc1=O", "method": "MTT", "concentration": "500 µg/mL", "quantity": "viability", "value": "4.23%"}
{"Compound": "COc1cc2c3c(n(CCCNC(C)C)c(=O)c2cc1OC)-c1nc2c(cc1C3=O)OCO2", "method": "MTS", "time": "72 h", "quantity": "IC50", "value": "644 nM"}
{"Compound": "COc1ccccc1CNC[C@@](C)(O)[C@@H]1CC[C@@H](C)C[C@H]1OCc1ccccc1", "method": "MTT", "concentration": "30 µM", "time": "72 h", "quantity": "inhibition", "value": "87.6%"}
{"Compound": "Cc1cc(NC(=O)C=Cc2ccccc2)cc(-c2ccnc(N3CCC(O)CC3)c2)c1", "method": "MTT", "concentration": "5 µM", "quantity": "inhibition", "value": "55%"}
{"Compound": "Cc1c(Cc2ccccc2)c(=O)oc2c(C)c(OCC(=O)NN=Cc3ccco3)ccc12", "method": "MTT", "concentration": "31.25 µg/mL", "quantity": "viability", "value": "15.3%"}
{"Compound": "COc1ccc(CNC[C@](O)(COCc2ccc(F)cc2)[C@@H]2CC[C@@H](C)C[C@H]2OCc2ccc(F)cc2)cc1", "method": "MTT", "concentration": "10 µM", "time": "72 h", "quantity": "inhibition", "value": "99.6%"}
{"Compound": "CCOc1ccc2c(C)c(CC)c(=O)oc2c1C", "method": "MTT", "concentration": "1000 µg/mL", "quantity": "viability", "value": "2.44%"}
{"Compound": "Nc1ccccc1NC(=O)c1ccc(CNc2ccc(NC3=C(Cl)C(=O)c4ncccc4C3=O)cc2)cc1", "method": "MTT", "time": "48 h", "quantity": "IC50", "value": "2440 nM"}
{"Compound": "O=C(C=Cc1ccccc1)Nc1cccc(-c2ccnc(N3CCC(CO)CC3)c2)c1", "method": "MTT", "concentration": "5 µM", "quantity": "inhibition", "value": "67.4%"}
{"Compound": "CC(=NNC(=O)COc1ccc2c(C)c(Cc3ccccc3)c(=O)oc2c1C)c1ccc(Br)cc1", "method": "MTT", "concentration": "250 µg/mL", "quantity": "viability", "value": "22.8%"}
{"Compound": "Nc1ccccc1NC(=O)c1ccc(CNC(=O)OCc2cccnc2)cc1", "method": "MTT", "time": "48 h", "quantity": "IC50", "value": "2930 nM"}
{"Compound": "C[C@@H]1CC[C@@H]([C@@](O)(CNCc2ccccc2)COCc2ccccc2)[C@H](OCc2ccccc2)C1", "method": "MTT", "concentration": "30 µM", "time": "72 h", "quantity": "inhibition", "value": "97%"}
{"Compound": "O=C(C=Cc1ccccc1)Nc1cc(-c2ccnc(N3CCOCC3)c2)ccn1", "method": "MTT", "time": "72 h", "quantity": "IC50", "value": "72.9 nM"}
